Results on two compounds are retold here after ChEMBL document CHEMBL4387702, “Design and synthesis novel di-carbonyl analogs of curcumin (DACs) act as potent anti-inflammatory agents against LPS-induced acute lung injury (ALI)” (Eur J Med Chem, 2019).

The test system of data set [1] is RAW264.7. Briefly: Inhibition of MAPK/NFkappaB in ICR mouse RAW264.7 cells assessed as reduction in LPS-induced TNFalpha production at 10 uM pretreated for 0.5 hrs followed by LPS challenge and measured after 24 hrs by ELISA relative to control. Type of data set: cell-based.
The nature of data set [2]: Inhibition of MAPK/NFkappaB in ICR mouse RAW264.7 cells assessed as reduction in LPS-induced TNFalpha production pretreated for 0.5 hrs followed by LPS challenge and measured after 24 hrs by ELISA. Type of data set: cell-based. For orientation: In an ELISA, binding on a coated surface is turned into a signal by an enzyme label.
The target in data set [3] is MAP kinase p38 (Mus musculus) (UniProt P47811+O08911+Q9WUI1+Q9Z1B7). Briefly: Inhibition of LPS-induced p38 MAPK phosphorylation in ICR mouse RAW264.7 cells at 10 uM preincubated for 0.5 hrs followed by LPS challenge and measured after 30 mins by immunoblotting analysis. The data set is classed as cell-based. The procedure, abridged: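 RAW 264.7 cells were pretreated with compound for 0.5 h and then stimulated with LPS for 30 min. Lysates were resolved on 10% or 12% SDS-PAGE and transferred to nitrocellulose. Membranes were blocked in TBS (pH 7.6) with 0.05% Tween 20 and 5% milk. Blots were probed for p-p38, p38, p-ERK, ERK, IκBα and GAPDH, detected with HRP secondaries and ECL.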
Background: Immunoblotting shows a protein as a band on a membrane.

Data set [4] has as its system RAW264.7. In words: Inhibition of MAPK/NFkappaB signaling in ICR mouse RAW264.7 cells assessed as reduction in LPS-induced TNF-alpha mRNA expression pretreated for 0.5 hrs followed by LPS challenge and measured after 40 mins by TRIZOL reagent-based RT-qPCR analysis. Type of data set: cell-based. An outline of the steps:
(§1)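 RAW 264.7 cells were pretreated with compound for 0.5 h and then activated with LPS. Values were normalized to actin and expressed relative to the LPS group.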

The test system of data set [5] is RAW264.7. Briefly: Inhibition of MAPK/NFkappaB signaling in ICR mouse RAW264.7 cells assessed as reduction in LPS-induced IL-6 mRNA expression pretreated for 0.5 hrs followed by LPS challenge and measured after 40 mins by TRIZOL reagent-based RT-qPCR analysis. The data set is classed as cell-based. An outline of the steps:
as §1
(In general: Real-time PCR tracks product formation cycle by cycle.)

Data set [6] deals with RAW264.7. In words: Inhibition of MAPK/NFkappaB signaling in ICR mouse RAW264.7 cells assessed as reduction in LPS-induced ICAM1 mRNA expression pretreated for 0.5 hrs followed by LPS challenge and measured after 40 mins by TRIZOL reagent-based RT-qPCR analysis. Type of data set: cell-based. The procedure, abridged: as §1
Data set [7] deals with RAW264.7. Briefly: Inhibition of MAPK/NFkappaB signaling in ICR mouse RAW264.7 cells assessed as reduction in LPS-induced VCAM1 mRNA expression pretreated for 0.5 hrs followed by LPS challenge and measured after 40 mins by TRIZOL reagent-based RT-qPCR analysis. Type of data set: cell-based. An outline of the steps:
as §1

Data set [8] deals with Mus musculus. In words: Antiinflammatory activity in C57BL/6 mouse model of LPS-induced acute lung injury assessed as reduction in total cell count in BALF at 10 mg/kg, ip administered daily for one week prior to LPS challenge and measured after 6 hrs. Type of data set: functional, organism-based. The procedure, abridged: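 C57BL/6 mice (eight per group) received 10 mg/kg i.p. daily for one week; vehicle was 0.9% saline. They were then challenged with intratracheal LPS at 5 mg/kg and sacrificed 6 h later. Endpoints were lung wet/dry weight ratio and total and neutrophil cell counts in BALF, reported as mean ± SEM, n = 6.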

For data set [9], the system named is Mus musculus. In words: Antiinflammatory activity in C57BL/6 mouse model of LPS-induced acute lung injury assessed as reduction in IL-6 production in serum at 10 mg/kg, ip administered daily for one week prior to LPS challenge and measured after 6 hrs by ELISA. Type of data set: functional, organism-based. An outline of the steps: (§2)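 In C57BL/6 mice (eight per group), compound was dosed at 10 mg/kg i.p. once daily for a week, with a 0.9% saline vehicle control. LPS 5 mg/kg was given intratracheally and animals were euthanized with chloral hydrate after 6 h. TNF-α and IL-6 in serum and BALF were measured by ELISA. Data are mean ± SEM, n = 6.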

Data set [10] relates to Mus musculus. In words: Antiinflammatory activity in C57BL/6 mouse model of LPS-induced acute lung injury assessed as reduction in IL-6 production in BALF at 10 mg/kg, ip administered daily for one week prior to LPS challenge and measured after 6 hrs by ELISA. Type of data set: functional, organism-based. An outline of the steps:
as §2

The test system of data set [11] is Mus musculus. In words: Antiinflammatory activity in C57BL/6 mouse model of LPS-induced acute lung injury assessed as reduction in IL1beta mRNA expression in lung tissue at 10 mg/kg, ip administered daily for one week prior to LPS challenge and measured after 6 hrs by TRIZOL reagent-based RT-qPCR analysis. Type of data set: functional, organism-based. The procedure, abridged: (§3)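 Mouse ALI model with eight C57BL/6 mice per group. Compound was given at 10 mg/kg i.p. daily for one week; controls received 0.9% saline. LPS was instilled intratracheally at 5 mg/kg. Mice were euthanized with chloral hydrate 6 h later and lungs collected. Lung mRNA for each target was quantified by real-time qPCR.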

In data set [12] the test system is Mus musculus. In words: Antiinflammatory activity in C57BL/6 mouse model of LPS-induced acute lung injury assessed as reduction in VCAM1 mRNA expression in lung tissue at 10 mg/kg, ip administered daily for one week prior to LPS challenge and measured after 6 hrs by TRIZOL reagent-based RT-qPCR analysis. The data set is classed as functional, organism-based. The procedure, abridged: as §3

Data set [13] in a line: Oral bioavailability in Sprague-Dawley rat at 50 mg/kg measured up to 24 hrs by LC-MS/MS analysis. Type of data set: ADME, organism-based. To be noted: in vivo. An outline of the steps: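 The rat oral and intravenous plasma profiles (n = 5, tail sampling to 24 h, UHPLC-MS/MS) were used. Oral bioavailability was calculated as F = (AUC p.o × Dose i.v)/(AUC i.v × Dose p.o).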

A short description of data set [14]: AUC (0 to t) in Sprague-Dawley rat at 50 mg/kg, po by UHPLC-MS/MS analysis. Type of data set: ADME, organism-based. Particulars: in vivo. The procedure, abridged: (§4)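 Male Sprague-Dawley rats (250 ± 20 g) fasted overnight with free access to water, n = 5 per route. Intravenous dose was 5 mg/kg; the intragastric dose is printed as 20 mg/kg in the methods and 50 mg/kg in the table. Tail blood was taken at 0.083, 0.25, 0.5, 1, 2, 4, 6, 9, 12 and 24 h. Samples were centrifuged (12000 rpm, 10 min), deproteinized with 2 volumes of acetonitrile, re-centrifuged and quantified by UHPLC-MS/MS.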

A short description of data set [15]: AUC (0 to infinity) in Sprague-Dawley rat at 5 mg/kg, iv by UHPLC-MS/MS analysis. Also on record: dose 5 mg/kg, route intravenous, time infinity. The data set is classed as ADME, organism-based. Particulars: in vivo. An outline of the steps: as §4
Data set [16] can be described thus: MRT (0 to t) in Sprague-Dawley rat at 5 mg/kg, iv by UHPLC-MS/MS analysis. Type of data set: ADME, organism-based. To be noted: in vivo. An outline of the steps: as §4
The nature of data set [17]: MRT (0 to infinity) in Sprague-Dawley rat at 50 mg/kg, po by UHPLC-MS/MS analysis. The data set is classed as ADME, organism-based. Particulars: in vivo. The procedure, abridged:
as §4

Data set [18] can be described thus: MRT (0 to infinity) in Sprague-Dawley rat at 5 mg/kg, iv by UHPLC-MS/MS analysis. Type of data set: ADME, organism-based. Particulars: in vivo. An outline of the steps:
as §4

Data set [19] in a line: Apparent clearance during terminal phase in Sprague-Dawley rat at 5 mg/kg, iv by UHPLC-MS/MS analysis. The data set is classed as ADME, organism-based. Particulars: in vivo. The procedure, abridged:
as §4

Data set [20] can be described thus: Apparent volume of distribution during terminal phase in Sprague-Dawley rat at 5 mg/kg, iv by UHPLC-MS/MS analysis. Type of data set: ADME, organism-based. Particulars: in vivo. The procedure, abridged: as §4
Data set [21] can be described thus: Cmax in Sprague-Dawley rat at 50 mg/kg, po by UHPLC-MS/MS analysis. The data set is classed as ADME, organism-based. Further details: dose 50 mg/kg, route oral. Particulars: in vivo. An outline of the steps: as §4

Structures are written as SMILES. Active and inactive are the calls of the source. The calls are words filed in the database; no cut-off is given here.

The inhibition is the change of the read-out against control, counted positive when it falls. As a reminder, the IC50 is the midpoint of a concentration-inhibition curve. Take `COc1cc(/C=C/C(=O)N2CCC/C(=C\c3cc(OC)c(OC)c(OC)c3)C2=O)ccc1O`: the inhibition with RAW264.7 [1] fell in the range of 90.9 to 92.5%. Moreover, the IC50 in data set [2] is 3.69 µM. In addition, the inhibition entry (in [3]; in the data set with RAW264.7 [4]; in the data set on RAW264.7 [5]; with RAW264.7 [6]; with RAW264.7 [7]) was “Active” throughout. Besides, the outcome with Mus musculus [8], in the data set with Mus musculus [9], in the data set on Mus musculus [10], in the data set on Mus musculus [11] and in the data set with Mus musculus [12] was Active.
In general, bioavailability refers to the share of a dose that reaches the circulation, judged against a reference dose that is usually intravenous. High values mean much systemic uptake, low ones little systemic uptake. By AUC(0-t) is commonly meant exposure summed from dosing to a finite time, without extrapolation to infinity. A higher AUC(0-t) goes with high exposure. As usually defined, the AUC is concentration integrated over time. Read a high AUC as high exposure. As a reminder, the MRT last is the average time that molecules of a dose stay in the body. What is called MRT inf is the average time that molecules of a dose stay in the body. A word on the MRT: it is the average time that molecules of a dose stay in the body. By Cmax is commonly meant the maximum level reached in the sampled fluid or tissue. On to `COc1cc(/C=C/C(=O)N2CCC/C(=C\c3cc(OC)c(OC)c(OC)c3)C2=O)ccc1OC(C)=O`, for which the inhibition in the data set with RAW264.7 [1] lay in the range of 90.9 to 92.5%. The IC50 in data set [2] came to 2.33 µM. In data set [13], this compound gave a bioavailability of 26.6%. For the same compound, the inhibition result (in data set [3]; with RAW264.7 [4]; in the data set with RAW264.7 [5]; in the data set on RAW264.7 [6]; in the data set with RAW264.7 [7]) was “Active” each time. The same compound had an AUC(0-t) in data set [14] of 231 ng·h/mL. This compound showed an area under the curve (AUC) in data set [15] of 122.4 ng·h/mL. Besides, the MRT last in data set [16] stood at 11.3 h. Further, the MRT inf in data set [17] amounted to 12.3 h. Besides, in data set [18], the mean residence time MRT amounted to 19.9 h. Also, the CLz/F in [19] was 404.4 L/h/kg. Moreover, the Vz/F in data set [20] came out at 59.5 L/kg. The Cmax in data set [21] amounted to 113 ng/mL. The result in the data set on Mus musculus [8], with Mus musculus [9], in the data set with Mus musculus [10], in the data set on Mus musculus [11] and in the data set with Mus musculus [12] was Active.
